In PMC6516474 (Journal of the American Chemical Society, 2019):
Read-outs that look alike come from different tables or passages of the source. Starred links: 1 amine or outer side, 2 acyl side, 3 side chain; linkers in the order of their positions; H or OH if unused. Positions of bridges follow the written chain, without caps; N, C: chain ends. Non-standard residues stand in square brackets, D forms with d. Residues, ends and D or L forms follow the SMILES beside them. Chains are numbered I, II in the order given. Actinocin(9to1) = Cc1c2oc3c(C)ccc(C(=O)[*:1])c3nc-2c(C(=O)[*:2])c(N)c1=O; NMeV = CN[C@H](C(=O)O)C(C)C; Sar = CNCC(=O)O

Key:
caspase-3 = assay: Immunofluorescence apoptosis, HeLa; type: cell-based, human; conditions: 24 h, 79a 0.015 µM, 92 0.012 µM
NIH-3T3 = assay: AlamarBlue proliferation assay, NIH-3T3; type: cell-based, mouse; conditions: for toxicity against NIH-3T3: 3 µM; for toxicity to NIH-3T3: growth inhibition screen at 1 and 3 µM; for EC50: read-out: EC50 NIH-3T3, NIH-3T3, inherently-insensitive line
cancer cell lines = assay: Broad anticancer activity over cancer cell lines; type: cell-based; conditions: range over cancer cell lines
γ-H2AX [1] = assay: Immunofluorescence DNA-damage response, HeLa; type: cell-based, human; conditions: 24 h, 79a 0.015 µM, 92 0.012 µM
γ-H2AX [2] = assay: Immunofluorescence DNA-damage response, NIH-3T3; type: cell-based, mouse; conditions: NIH-3T3, 24 h; 79a 0.111 µM, 92 0.038 µM, 97 0.042 µM; mitomycin C as validation
HEK293T = assay: AlamarBlue proliferation assay, HEK293T; type: cell-based; conditions: for fold more potent than 81 and digoxin 82: EC50 comparison
[3] = system: MEFs (a mouse embryonic fibroblast line); assay: Toxicity against MEF; type: cell-based; conditions: 3 µM
caspase-3 activation = assay: Immunofluorescence apoptosis, NIH-3T3; type: cell-based, mouse; conditions: NIH-3T3, 24 h; 79a 0.111 µM, 92 0.038 µM, 97 0.042 µM; mitomycin C as validation
MDA-MB-231 = assay: Proliferation EC50, MDA-MB-231; type: cell-based, human; conditions: for EC50: read-out: EC50 MDA-MB-231, MDA-MB-231; for fold more potent than 79a: MDA-MB-231, EC50 comparison
[4] = system: HFF1 (a human fibroblast line); assay: Toxicity against HFF1; type: cell-based
[5] = system: HEK293T, HeLa, Cos7, Raji, NIH-3T3; assay: AlamarBlue proliferation screen over a cell line panel; type: cell-based; conditions: 2 days
Procedure, shortened: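 Panel includes Raji (human Burkitt's lymphoma, grown in suspension) and NIH-3T3 (non-transformed mouse fibroblast) alongside adherent lines. Test compounds were screened at 2 µM and 0.6 µM, and proliferation was read by AlamarBlue over 2 days. The assay was validated by comparing normalized AlamarBlue signal averages of DMSO-treated cells with those of cells given 2 µg/ml puromycin (Z′ factor calculated).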

[6] = system: HF-II-E (a hepatoma line from rat); assay: Toxicity against HF-II-E; type: cell-based
U87 = assay: Proliferation EC50, U87; type: cell-based, human; conditions: U87, EC50 comparison
HEPG2 = assay: Proliferation EC50, HEPG2; type: cell-based, human; conditions: HEPG2, EC50 comparison
[7] = system: RAW (a virally-transformed mouse macrophage line); assay: Toxicity against RAW; type: cell-based
[8] = read-out: EC50 in HEK293T cells, HEK293T, 5 most potent compounds
[9] = Homo sapiens, HEK-293T, 48 h, read-out: EC50 in HEK293T
[10] = read-out: EC50 in HEK293T, HEK293T, proliferation over 2 days, AlamarBlue
[11] = Homo sapiens, HEK-293T, read-out: EC50 in HEK293T cells

C[C@@H]1O[C@@H](O[C@H]2CC[C@@]3(CO)[C@H](CC[C@@H]4[C@@H]3CC[C@]3(C)[C@@H](C5=CC(=O)OC5)CC[C@]43O)C2)[C@H](O)[C@H](O)[C@H]1O [79a, cannogenol-L-α-rhamnoside]
caspase-3 upregulation (caspase-3): Little upregulation
toxicity against NIH-3T3 (NIH-3T3): nontoxic
toxicity to NIH-3T3 (NIH-3T3): none of which were toxic to NIH-3T3
EC50 (NIH-3T3): > 3000 nM
concentrations of broad anticancer activity (cancer cell lines): 10 to 100 nM
γ-H2AX upregulation (γ-H2AX [1]): upregulated significantly
γ-H2AX upregulation (DNA-damage response) (γ-H2AX [2]): did not upregulate
fold more potent than 81 and digoxin 82 (HEK293T; HEK293T): 2–3 fold
EC50 (HEK293T; [8]): < 100 nM
toxicity against MEF [3]: nontoxic
caspase-3 activation (caspase-3 activation): did not upregulate
EC50 (MDA-MB-231): 111 nM

CN[C@@H]1C[C@H]2O[C@@](C)([C@@H]1OC)n1c3ccccc3c3c4c(c5c6ccccc6n2c5c31)C(=O)NC4 [Staurosporine, reference compound]
caspase-3 upregulation (caspase-3): upregulated
γ-H2AX upregulation (γ-H2AX [1]): upregulated

Cc1c2oc3c(C)ccc(C(=O)N[C@@H]4C(=O)N[C@H](C(C)C)C(=O)N5CCC[C@H]5C(=O)N(C)CC(=O)N(C)[C@@H](C(C)C)C(=O)O[C@@H]4C)c3nc-2c(C(=O)N[C@@H]2C(=O)N[C@H](C(C)C)C(=O)N3CCC[C@H]3C(=O)N(C)CC(=O)N(C)[C@@H](C(C)C)C(=O)O[C@@H]2C)c(N)c1=O [actinomycin D] (I: T[dV]P[Sar][NMeV] / II: T[dV]P[Sar][NMeV]; ester I:1-I:C, II:1-II:C; linker I:N-II:N via Actinocin(9to1))
EC50 (HEK293T; [9]): 2 nM

C[C@H]1CCC/C=C/[C@@H]2C[C@H](O)C[C@H]2[C@H](O)/C=C/C(=O)O1 [brefeldin A]
EC50 (HEK293T; [9]): 200 nM

C[C@]12C[C@@H](O)[C@H]3[C@@H](CC[C@]4(O)C[C@@H](O)C[C@@H](O)[C@]34CO)[C@@]1(O)CC[C@@H]2C1=CC(=O)OC1 [compound 1, ouabagenin]
toxicity to NIH-3T3 (NIH-3T3): none of which were toxic to NIH-3T3
EC50 (HEK293T; [10]): < 1000 nM
effect against HFF1 [4]: effective

C[C@@H]1O[C@@H](O[C@H]2C[C@@H](O)[C@]3(CO)[C@H]4[C@H](O)C[C@]5(C)[C@@H](C6=CC(=O)OC6)CC[C@]5(O)[C@@H]4CC[C@]3(O)C2)[C@H](O)[C@H](O)[C@H]1O [compound 2, ouabain]
toxicity to NIH-3T3 (NIH-3T3): none of which were toxic to NIH-3T3
EC50 (HEK293T; [9]): < 1000 nM
effect against HFF1 [4]: effective

C[C@]12CC[C@H]3[C@@H](CC[C@@H]4C[C@@H](O)CC[C@@]43CO)[C@@]1(O)CC[C@@H]2C1=CC(=O)OC1 [compound 5, cannogenol]
activity against NIH-3T3 in proliferation screen (NIH-3T3; 2 µM, 2 days): activity against every line except NIH-3T3
activity in proliferation screen ([5]; 0.6 µM): affecting most lines
activity in proliferation screen ([5]; 2 µM): active
EC50 (HEK293T; [10]): ~1000 nM

C[C@]12CC[C@H](O)C[C@H]1CC[C@@H]1[C@@H]2CC[C@]2(C)[C@@H](C3=CC(=O)OC3)CC[C@]12O [compound 80, digitoxigenin, reference compound]
toxicity to NIH-3T3 (NIH-3T3): none of which were toxic to NIH-3T3
EC50 (HEK293T; [9]): < 1000 nM

C[C@H]1O[C@@H](O[C@H]2[C@@H](O)C[C@H](O[C@H]3[C@@H](O)C[C@H](O[C@H]4CC[C@@]5(C)[C@H](CC[C@@H]6[C@@H]5CC[C@]5(C)[C@@H](C7=CC(=O)OC7)CC[C@]65O)C4)O[C@@H]3C)O[C@@H]2C)C[C@H](O)[C@@H]1O [compound 81, digitoxin]
toxicity to NIH-3T3 (NIH-3T3): none of which were toxic to NIH-3T3
EC50 (HEK293T; [9]): < 1000 nM
EC50 (HEK293T; [11]): < 100 nM
effect against HFF1 [4]: effective

C[C@H]1O[C@@H](O[C@H]2[C@@H](O)C[C@H](O[C@H]3[C@@H](O)C[C@H](O[C@H]4CC[C@@]5(C)[C@H](CC[C@@H]6[C@@H]5C[C@@H](O)[C@]5(C)[C@@H](C7=CC(=O)OC7)CC[C@]65O)C4)O[C@@H]3C)O[C@@H]2C)C[C@H](O)[C@@H]1O [compound 82, digoxin]
toxicity to NIH-3T3 (NIH-3T3): none of which were toxic to NIH-3T3
EC50 (HEK293T; [9]): < 1000 nM
EC50 (HEK293T; [11]): < 100 nM

C[C@@H]1O[C@H](O[C@H]2CC[C@]3(CO)[C@H]4CC[C@]5(C)[C@@H](C6=CC(=O)OC6)CC[C@]5(O)[C@@H]4CC[C@]3(O)C2)[C@H](O)[C@H](O)[C@H]1O [compound 92, strophanthidol-L-α-rhamnoside]
caspase-3 upregulation (caspase-3): Little upregulation
toxicity against NIH-3T3 (NIH-3T3): nontoxic
EC50 (NIH-3T3): > 3000 nM
effect against HF-II-E [6]: ineffective
concentrations of broad anticancer activity (cancer cell lines): 10 to 100 nM
γ-H2AX upregulation (γ-H2AX [1]): upregulated significantly
γ-H2AX upregulation (DNA-damage response) (γ-H2AX [2]): did not upregulate
fold more potent than 79a (U87): 3–4 fold
fold more potent than 79a (HEPG2): 3–4 fold
fold more potent than 81 and digoxin 82 (HEK293T; HEK293T): 2–3 fold
EC50 (HEK293T; [8]): < 100 nM
toxicity against MEF [3]: nontoxic
caspase-3 activation (caspase-3 activation): did not upregulate
fold more potent than 79a (MDA-MB-231): 3–4 fold
EC50 (MDA-MB-231): 38 nM

C[C@@H]1O[C@@H](O[C@H]2CC[C@@]3(C)[C@H](CC[C@@H]4[C@@H]3CC[C@]3(C)[C@@H](C5=CC(=O)OC5)CC[C@]43O)C2)[C@H](O)[C@H](O)[C@H]1O [compound 97, digitoxigenin-L-α-rhamnoside]
toxicity against NIH-3T3 (NIH-3T3): nontoxic
EC50 (NIH-3T3): > 3000 nM
effect against HF-II-E [6]: ineffective
concentrations of broad anticancer activity (cancer cell lines): 10 to 100 nM
γ-H2AX upregulation (DNA-damage response) (γ-H2AX [2]): did not upregulate
effect against RAW [7]: ineffective
fold more potent than 79a (U87): 3–4 fold
fold more potent than 79a (HEPG2): 3–4 fold
fold more potent than 81 and digoxin 82 (HEK293T; HEK293T): 2–3 fold
EC50 (HEK293T; [8]): < 100 nM
toxicity against MEF [3]: nontoxic
caspase-3 activation (caspase-3 activation): did not upregulate
fold more potent than 79a (MDA-MB-231): 3–4 fold
EC50 (MDA-MB-231): 42 nM

CO[C@@]12[C@H](COC(N)=O)C3=C(C(=O)C(C)=C(N)C3=O)N1C[C@@H]1N[C@@H]12 [mitomycin C, reference compound]
γ-H2AX upregulation (DNA-damage response) (γ-H2AX [2]): DDR-upregulation
EC50 (HEK293T; [9]): 4000 nM
caspase-3 activation (caspase-3 activation): Caspase-3-uregulation only in NIH-3T3
